Reference: ChEMBL document CHEMBL3763019, “Discovery of benzenesulfonamide derivatives as potent PI3K/mTOR dual inhibitors with in vivo efficacies against hepatocellular carcinoma” (Bioorg Med Chem, 2016)

How the values were obtained:
[1] = Antiproliferative activity against human MOLT4 cells incubated for 48 hrs by sulforhodamine B assay; assay type: functional; details: MOLT-4, 48 h
Procedure, shortened: (§1)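 Run externally by the US National Cancer Institute as part of its 60 human cancer cell line cytotoxicity screen (NCI-60).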

[2] = Antiproliferative activity against human SKOV3 cells incubated for 48 hrs by sulforhodamine B assay; assay type: functional; details: SK-OV-3, 48 h; procedure, shortened: as §1
[3] = Antiproliferative activity against human SNB19 cells incubated for 48 hrs by sulforhodamine B assay; assay type: functional; details: SNB-19, 48 h; procedure, shortened: as §1
[4] = target: Serine/threonine-protein kinase mTOR (Homo sapiens, UniProt P42345); test: Inhibition of mTOR kinase (unknown origin) assessed as suppression of ULight-4E-BP1 substrate phosphorylation incubated for 1 hr by lance ultra assay
786-0 = test: Antiproliferative activity against human 786-0 cells incubated for 48 hrs by sulforhodamine B assay; assay type: functional; details: 786-0, 48 h; procedure, shortened: as §1
[5] = Antiproliferative activity against human PC3 cells incubated for 48 hrs by sulforhodamine B assay; assay type: functional; details: PC-3, 48 h; procedure, shortened: as §1
KM12 = test: Antiproliferative activity against human KM12 cells incubated for 48 hrs by sulforhodamine B assay; assay type: functional; details: KM12, 48 h; procedure, shortened: as §1
SK-MEL-2 = test: Antiproliferative activity against human SK-MEL-2 cells incubated for 48 hrs by sulforhodamine B assay; assay type: functional; details: SK-MEL-2, 48 h; procedure, shortened: as §1
[6] = Antiproliferative activity against human OVCAR8 cells incubated for 48 hrs by sulforhodamine B assay; assay type: functional; details: OVCAR-8, 48 h; procedure, shortened: as §1
U-251 = test: Antiproliferative activity against human U251 cells incubated for 48 hrs by sulforhodamine B assay; assay type: functional; details: U-251, 48 h
[7] = Antiproliferative activity against human NCI-ADR-RES cells incubated for 48 hrs by sulforhodamine B assay; assay type: functional; procedure, shortened: as §1
A549 [8] = test: Antiproliferative activity against human A549 cells incubated for 48 hrs by sulforhodamine B assay; assay type: functional; details: A549, 48 h; procedure, shortened: as §1
MDA-MB-435 = test: Antiproliferative activity against human MDA-MB-435 cells incubated for 48 hrs by sulforhodamine B assay; assay type: functional; details: MDA-MB-435, 48 h; procedure, shortened: as §1
[9] = Antiproliferative activity against human HOP62 cells incubated for 48 hrs by sulforhodamine B assay; assay type: functional; details: HOP-62, 48 h; procedure, shortened: as §1
[10] = Antiproliferative activity against human OVCAR3 cells incubated for 48 hrs by sulforhodamine B assay; assay type: functional; details: OVCAR-3, 48 h; procedure, shortened: as §1
EKVX = test: Antiproliferative activity against human EKVX cells incubated for 48 hrs by sulforhodamine B assay; assay type: functional
[11] = target: T1, Phosphatidylinositol 4,5-bisphosphate 3-kinase catalytic subunit delta isoform (Homo sapiens) (UniProt O00329); test: Inhibition of PI3K-delta (unknown origin) using PIP2 as substrate at 10 nM incubated for 1 hr by Kinase-Glo luminescent kinase assay
T1 sequence (whole entry): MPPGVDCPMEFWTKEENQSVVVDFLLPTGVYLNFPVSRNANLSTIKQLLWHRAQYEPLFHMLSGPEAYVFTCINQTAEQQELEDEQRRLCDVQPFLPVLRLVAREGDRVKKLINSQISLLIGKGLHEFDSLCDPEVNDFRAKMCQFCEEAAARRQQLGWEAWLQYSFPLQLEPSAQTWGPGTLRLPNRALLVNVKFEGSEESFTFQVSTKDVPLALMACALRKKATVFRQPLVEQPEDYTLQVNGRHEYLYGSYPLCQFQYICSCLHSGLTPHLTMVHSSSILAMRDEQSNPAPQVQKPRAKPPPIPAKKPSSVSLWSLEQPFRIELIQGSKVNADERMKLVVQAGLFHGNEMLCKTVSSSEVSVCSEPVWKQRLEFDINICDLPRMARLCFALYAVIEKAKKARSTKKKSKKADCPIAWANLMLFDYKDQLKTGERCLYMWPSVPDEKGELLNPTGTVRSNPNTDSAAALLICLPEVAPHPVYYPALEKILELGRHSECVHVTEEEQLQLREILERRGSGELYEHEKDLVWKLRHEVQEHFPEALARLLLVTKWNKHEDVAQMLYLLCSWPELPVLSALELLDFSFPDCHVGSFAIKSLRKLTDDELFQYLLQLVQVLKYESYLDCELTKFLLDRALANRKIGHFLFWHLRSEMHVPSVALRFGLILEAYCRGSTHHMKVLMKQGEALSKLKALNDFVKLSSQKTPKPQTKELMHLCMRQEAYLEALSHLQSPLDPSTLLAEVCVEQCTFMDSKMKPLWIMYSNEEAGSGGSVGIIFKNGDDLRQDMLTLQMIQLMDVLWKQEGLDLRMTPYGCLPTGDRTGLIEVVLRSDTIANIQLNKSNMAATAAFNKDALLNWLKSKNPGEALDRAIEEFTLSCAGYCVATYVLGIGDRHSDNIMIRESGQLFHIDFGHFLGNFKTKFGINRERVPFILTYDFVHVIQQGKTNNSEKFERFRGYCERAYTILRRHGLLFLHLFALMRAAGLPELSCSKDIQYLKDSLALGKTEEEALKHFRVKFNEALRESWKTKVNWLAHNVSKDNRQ
Procedure, shortened: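 Final PIP2 was 50 µM and ATP 25 µM; PI3Kδ was 1.65 nM. Reactions ran 1 h at room temperature, then Kinase-Glo was added for 15 min before reading luminescence. Percent inhibition was derived from RLU. Dose-response used ten 3-fold dilutions (top 100 or 500 nM) in duplicate.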

A498 = test: Antiproliferative activity against human A498 cells incubated for 48 hrs by sulforhodamine B assay; assay type: functional; details: A498, 48 h; procedure, shortened: as §1
A549 [12] = test: Cytotoxicity against human A549 cells after 72 hrs by MTT assay; assay type: functional, cell-based; details: A549, 72 h
Procedure, shortened: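 Log-phase cells at 40,000–50,000 cells/mL in DMEM with 10% FBS and antibiotics were seeded and cultured overnight at 37 °C, 5% CO₂. Compounds were diluted in DMSO/PBS from 10^-4 to 10^-9 M and applied for 72 h. MTT (5 mg/mL stock) was then added for 4 h and absorbance read at 570 nm. IC50 came from nonlinear regression on triplicate wells, averaged.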

[13] = read-out: pLC50 (the source's name) (converted)

COc1ncc(-c2ccc3nccc(C#CCN4CCN(S(C)(=O)=O)CC4)c3c2)cc1NS(=O)(=O)c1ccc(F)cc1F
GI50 [1]: 38 nM | CC50 [1, 13]: > 100000 nM | TGI ([1]; read-out: pTGI (converted)): 1150 nM | GI50 [2]: 17.4 nM | CC50 [2, 13]: 33900 nM | TGI ([2]; read-out: pTGI (converted)): 229 nM | GI50 [3]: 355 nM | CC50 [3, 13]: 15100 nM | TGI ([3]; read-out: pTGI (converted)): 2510 nM | IC50 [4]: 5.4 nM | GI50 (786-0): 44.7 nM | CC50 (786-0; [13]): 49000 nM | TGI (786-0; read-out: pTGI (converted)): 1450 nM | GI50 [5]: 63.1 nM | CC50 [5, 13]: 36300 nM | TGI ([5]; read-out: pTGI (converted)): 10200 nM | GI50 (KM12): 275 nM | CC50 (KM12; [13]): 4790 nM | TGI (KM12; read-out: pTGI (converted)): 1480 nM | GI50 (SK-MEL-2): 110 nM | CC50 (SK-MEL-2; [13]): 26300 nM | TGI (SK-MEL-2; read-out: pTGI (converted)): 871 nM | GI50 [6]: 251 nM | CC50 [6, 13]: 67600 nM | TGI ([6]; read-out: pTGI (converted)): 10700 nM | GI50 (U-251): 178 nM | CC50 (U-251; [13]): 4680 nM | TGI (U-251; read-out: pTGI (converted)): 1510 nM | GI50 [7]: 355 nM | CC50 [7, 13]: 79400 nM | TGI ([7]; read-out: pTGI (converted)): 12000 nM | GI50 (A549 [8]): 72.4 nM | CC50 (A549 [8]; [13]): 44700 nM | TGI (A549 [8]; read-out: pTGI (converted)): 5500 nM | GI50 (MDA-MB-435): 75.9 nM | CC50 (MDA-MB-435; [13]): 6610 nM | TGI (MDA-MB-435; read-out: pTGI (converted)): 1070 nM | GI50 [9]: < 10 nM | CC50 [9, 13]: 63100 nM | TGI ([9]; read-out: pTGI (converted)): 2820 nM | GI50 [10]: 51.3 nM | CC50 [10, 13]: 6610 nM | TGI ([10]; read-out: pTGI (converted)): 1100 nM | GI50 (EKVX): 25.7 nM | CC50 (EKVX; [13]): 42700 nM | inhibition [11]: 25.8% | GI50 (A498): 37.1 nM | CC50 (A498; [13]): 2190 nM | TGI (A498; read-out: pTGI (converted)): 245 nM | IC50 (A549 [12]): 1780 nM
